Measured values taken from ChEMBL document CHEMBL5143562, “α-Synuclein Aggregation Inhibitory Prunolides and a Dibrominated β-Carboline Sulfamate from the Ascidian Synoicum prunum” (J Nat Prod, 2022).
Active and inactive are the calls of the source. The rule behind the calls is not given here.

Columns and labels:
[1] = biological target: Alpha-synuclein (Homo sapiens) (UniProt P37840); test: Binding affinity to alpha-Synuclein (unknown origin) at compound to protein molar ratio of 5:1 incubated for 3 hrs by mass spectroscopy analysis
In short: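 α-Syn (10 µM) in 10 mM ammonium acetate. Compound (100 µM, in methanol) added at 5:1 ligand:protein and kept 3 h at rt. Positive-mode HRESIMS, calibrated with sodium trifluoroacetate. Spectra inspected for extra peaks of protein–ligand complexes; scored yes/no.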

[2] = biological target: Alpha-synuclein (Homo sapiens) (UniProt P37840); test: Inhibition of alpha-Synuclein (unknown origin) aggregation assessed as times difference in midpoint of aggregation at compound to protein molar ratio of 5:1 incubated for 36 hrs under shaking condition and measured every 6 hrs by Thioflavin T based fluorescence assay relative to control
In short: (§1)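 Wells held 80 µM α-syn, 50 µM ThT (from 5 mM stock in glycine-NaOH pH 8.0), 80–400 µM compound, saline Tris buffer and a teflon ball. Shaken at 100 rpm, 37 °C, 36 h. Fluorescence (ex 460/em 500 nm) read every 6 h, triplicates. Protein-only wells set 100% aggregation. Percent inhibition taken at end; t50 is the shift in h of the aggregation midpoint.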

[3] = system: Staphylococcus aureus; test: Antibacterial activity against methicillin-sensitive Staphylococcus aureus ATCC 25923 assessed as inhibition of bacterial growth measured after 18 hrs by resazurin based fluorescent plate reader; format: functional, organism-based; conditions: ATCC 25923, 18 h
In short: (§2)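 Broth microdilution in lysogeny broth; overnight culture (16-18 h, 37.5 °C) adjusted to 5 × 10^5 CFU/mL inoculum. DMSO stocks serially diluted 1:2 (ten-fold series); fusidic acid positive and 5% DMSO negative controls. Plates shaken at 100 rpm, 18 h at 37.5 °C, then 704 µM resazurin added (stock), further 1 h; fluorescence ex 544/em 590 nm.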

[4] = biological target: Alpha-synuclein (Homo sapiens) (UniProt P37840); test: Inhibition of alpha-Synuclein (unknown origin) aggregation at compound to protein molar ratio of 1:1 incubated for 36 hrs under shaking condition and measured every 6 hrs by Thioflavin T based fluorescence assay relative to control; conditions: concentration not given here; in short: as §1
[5] = system: Staphylococcus aureus; test: Antibacterial activity against methicillin-resistant Staphylococcus aureus ATCC 43300 assessed as inhibition of bacterial growth measured after 18 hrs by resazurin based fluorescent plate reader; format: functional, organism-based; conditions: ATCC 43300, 18 h; in short: as §2
[6] = Toxicity in mouse primary midbrain culture assessed as change in tyrosine hydroxylase positive dopamine neuron at 0.5 uM; format: tissue-based
In short: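 Primary embryonic mouse midbrain cultures given sonicated mouse α-syn PFFs (2.5 µg/mL final) on DIV8. Compound, 0.1% DMSO vehicle or 50 ng/mL GDNF added ~15 min later. Fixed DIV15, immunostained for TH and pSer129-α-syn, DAPI nuclei. Nine fields per well imaged at 10×. TH+ neurons with/without pSyn aggregates counted. ≥3 independent cultures, ≥3 wells each. Randomized-block ANOVA with Benjamini-Krieger-Yekutieli correction, mean ± SD.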

[7] = system: HEK293; test: Cytotoxicity against human HEK293 cells measured after 72 hrs by resazurin assay; format: toxicity, cell-based; conditions: hek293, 72 h
In short: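 HEK293 cells, 2000 per well, exposed to compound for 72 h at 37 °C. Medium then swapped for 44 µM resazurin for 6 h and fluorescence read. Viability referenced to 40 µM puromycin (positive) and 0.4% DMSO (negative). IC50 by curve fitting.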

[8] = biological target: Alpha-synuclein (Mus musculus) (UniProt O55042); test: Inhibition of PFF-induced alpha-Synuclein aggregation in mouse primary midbrain culture assessed as decrease in tyrosine hydroxylase positive dopamine neuron with p-Syn aggregation at 0.5 uM incubated for 7 days by immunostaining analysis; conditions: time 7.0 day
[9] = biological target: Alpha-synuclein (Homo sapiens) (UniProt P37840); test: Inhibition of alpha-Synuclein (unknown origin) aggregation at compound to protein molar ratio of 5:1 incubated for 36 hrs under shaking condition and measured every 6 hrs by Thioflavin T based fluorescence assay relative to control; conditions: concentration not given here; in short: as §1
[10] = biological target: Alpha-synuclein (Homo sapiens) (UniProt P37840); test: Inhibition of alpha-Synuclein (unknown origin) aggregation assessed as time difference in midpoint of aggregation at compound to protein molar ratio of 1:1 incubated for 36 hrs under shaking condition and measured every 6 hrs by Thioflavin T based fluorescence assay relative to control; in short: as §1
[11] = Selectivity index, ratio of IC50 for cytotoxicity against human HEK293 cells to IC50 for antiplasmodial activity against Plasmodium falciparum 3D7; format: toxicity, cell-based; conditions: read-out: Ratio IC50
[12] = system: Plasmodium falciparum; test: Antiplasmodial activity against Plasmodium falciparum 3D7 assessed as inhibition of parasite growth incubated for 72 hrs by DAPI staining based confocal microscopic analysis; format: functional, organism-based; conditions: 3D7, 72 h
In short: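 P. falciparum 3D7 in imaging plates, 2% parasitemia, 0.3% hematocrit, 16-point dilution series 0.4 nM–40 µM (N=2), 72 h at 37 °C under 5% O2/5% CO2/90% N2. DAPI stain, confocal imaging. Percent inhibition normalised to in-plate 5 µM puromycin (positive) and 0.4% DMSO (negative) controls. IC50 from sigmoidal nonlinear regression.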

Row | Structure (SMILES) | Activity [1] | TIME [2] [h] | IC50 [3] [µM] | inhibition [4] [%] | IC50 [5] [µM] | Activity [6] | Activity [7] | inhibition [8] | inhibition [9] [%] | TIME [10] [h] | selectivity ratio [11] | IC50 [12] [µM]
1 | O=C1C=C(c2cc(Br)c(O)c(Br)c2)[C@]2(O1)O[C@]1(OC(=O)C=C1c1cc(Br)c(O)c(Br)c1)C(c1ccc(O)c(Br)c1)=C2c1ccc(O)c(Br)c1 | Active | 10 | > 10 | 34.3 | > 10 | Non-Toxic | Toxic | Active | 99.9 | 9.4 |  | 
2 | O=C(O[C@@H]1Cc2c(O)cc(O)cc2O[C@@H]1c1cc(O)c(O)c(O)c1)c1cc(O)c(O)c(O)c1 | Active | 11.1 |  |  |  |  |  |  | 98.9 | 9.4 |  | 
3 | O=C1C=C(c2ccc(O)cc2)[C@]2(O1)O[C@]1(OC(=O)C=C1c1ccc(O)cc1)C(c1ccc(O)cc1)=C2c1ccc(O)cc1 | Active | 14.5 | > 10 | 60 | > 10 | Non-Toxic | Toxic |  | 75.2 | 6.2 | 7.6 | 5.1
4 | O=C1C=C(c2ccc(O)cc2)[C@]2(O1)O[C@]1(OC(=O)C=C1c1ccc(O)cc1)C(c1ccc(O)c(Br)c1)=C2c1ccc(O)cc1 | Active | 4 | 10.8 | 24.9 | 16.1 |  |  |  | 92.9 | 2 |  | 
5 | O=C1C=C(c2ccc(O)c(Br)c2)[C@]2(O1)O[C@]1(OC(=O)C=C1c1ccc(O)c(Br)c1)C(c1ccc(O)c(Br)c1)=C2c1ccc(O)c(Br)c1 | Active |  |  |  |  |  |  |  |  |  |  | 
6 | O=C1C=C(c2ccc(O)cc2)[C@]2(O1)O[C@@]1(OC(=O)C=C1c1ccc(O)cc1)C(c1ccc(O)cc1)=C2c1ccc(O)cc1 | Active | 2.3 | > 10 | 22.1 | > 10 |  |  |  | 51.5 | 0 |  | 
7 | O=C1C=C(c2cc(Br)c(O)c(Br)c2)[C@]2(O1)O[C@]1(OC(=O)C=C1c1cc(Br)c(O)c(Br)c1)C(c1ccc(O)c(Br)c1)=C2c1ccc(O)cc1 | Active |  | 12.2 |  | 11.6 |  |  |  |  |  |  | 
8 | O=C1C=C(c2cc(Br)c(O)c(Br)c2)[C@]2(O1)O[C@]1(OC(=O)C=C1c1ccc(O)cc1)C(c1ccc(O)c(Br)c1)=C2c1ccc(O)cc1 | Active |  | > 10 |  | > 10 |  |  |  |  |  |  | 
9 | O=C(O)c1cc2c([nH]c3ccc(Br)cc32)c(C(=O)c2cn(S(=O)(=O)O)c3ccc(Br)cc23)n1 |  |  |  |  |  |  | Toxic |  |  |  | 2.66 | 15.1
10 | O=C1C=C(c2ccc(O)cc2)[C@]2(O1)O[C@]1(OC(=O)C=C1c1ccc(O)c(Br)c1)C(c1ccc(O)cc1)=C2c1ccc(O)cc1 | Active | 4 | > 10 | 39 | > 10 |  |  |  | 97.6 | 1 |  | 
11 | O=C1C=C(c2cc(Br)c(O)c(Br)c2)[C@]2(O1)O[C@]1(OC(=O)C=C1c1cc(Br)c(O)c(Br)c1)C(c1cc(Br)c(O)c(Br)c1)=C2c1cc(Br)c(O)c(Br)c1 | Active | 13.7 | > 10 | 13.3 | > 10 | Non-Toxic | Toxic |  | 89 | 10 |  | 
